CHRM4 PAM: CHRM4 positive allosteric modulation | AID 624126 | CHO-K1 hM4/Gqi5, Fluo-8 calcium fluorescence, ACh EC20; 0% = ACh EC20, 100% = maximal ACh | hit rate 0.4% among 360,000 | P08173 | activation, % at 3 µM;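 active = activation above its plate's cutoff, the mean activation of sample wells plus 3 SD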
CHRM5 antagonist: blocks acetylcholine activation of human M5 receptor; P08912; CHO-hM5 cells, Fluo-8 calcium fluorescence, ACh EC80; inhibition, % at 3 µM; hit rate 0.59% among 360,000;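 active = inhibition above a per-plate cutoff, the mean of that plate's test compounds plus 3 SD, cut at about 27% in these data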;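 also: 0% = acetylcholine EC80 with DMSO and 100% = DMSO without agonist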
Target sequence (P08912 whole entry, looked up): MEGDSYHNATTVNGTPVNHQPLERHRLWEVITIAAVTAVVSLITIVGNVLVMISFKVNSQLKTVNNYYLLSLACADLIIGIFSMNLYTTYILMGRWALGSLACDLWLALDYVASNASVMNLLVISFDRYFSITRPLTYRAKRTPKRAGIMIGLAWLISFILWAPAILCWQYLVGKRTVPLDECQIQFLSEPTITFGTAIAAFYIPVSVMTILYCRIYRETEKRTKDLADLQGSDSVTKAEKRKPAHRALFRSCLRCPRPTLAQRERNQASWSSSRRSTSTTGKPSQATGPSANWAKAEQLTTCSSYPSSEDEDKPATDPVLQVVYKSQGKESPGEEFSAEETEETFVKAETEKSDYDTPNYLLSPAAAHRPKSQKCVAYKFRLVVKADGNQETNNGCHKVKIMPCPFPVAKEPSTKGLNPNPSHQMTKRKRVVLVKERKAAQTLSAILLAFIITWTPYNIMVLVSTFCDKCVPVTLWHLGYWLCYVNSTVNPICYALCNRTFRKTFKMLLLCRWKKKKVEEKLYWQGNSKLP
CHRM4 antagonist: antagonists of human muscarinic M4 receptor (CHRM4). hit rate 0.73% among 360,000. CHO-hM4 cells, ACh EC80, Fluo-8 calcium fluorescence. inhibition, % at 3 µM. AID 624125. P08173;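 active = inhibition above its plate's cutoff, the mean inhibition of sample wells plus 3 SD, cut at about 27% in these data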;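 also: 0% = acetylcholine EC80 with DMSO and 100% = DMSO without agonist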
M4 ag: agonists of human muscarinic M4 receptor (CHRM4); P08173; CHO-K1 hM4/Gqi5, Fluo-8 calcium fluorescence; vehicle 0%, full acetylcholine response 100%; activation, % at 3 µM; hit rate 0.14% among 360,000; AID 624127;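 active = activation above the run mean over all test wells plus 3 SD, cut at about 32% in these data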;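 also: peak over basal fluorescence ratio per well then scaled between controls; 0% = DMSO wells and 100% = acetylcholine at EC100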
M5 ag: CHRM5 agonism in calcium assay | P08912 | CHO-K1 hM5 cells, Fluo-8 calcium fluorescence; 0% DMSO wells, 100% maximal acetylcholine response | activation, % at 3 µM | hit rate 0.19% among 360,000 | AID 624037;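 active = activation above the run's mean over test compounds plus 3 SD, cut at about 23% in these data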;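 also: signal is peak over basal fluorescence ratio across the kinetic read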
CHRM5 PAM: positive allosteric modulators of human muscarinic M5 receptor; hit rate 0.3% among 360,000; activation, % at 3 µM; CHO-K1 hM5, Fluo-8 calcium, ACh EC20 PAM; 0% = ACh EC20, 100% = ACh EC100; P08912;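 active = activation above the run cutoff, the mean activation of all test compounds plus 3 SD, cut at about 18% in these data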
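Probe or stimulus: acetylcholine, EC20 level; Assay system: human M5 receptor in CHO-K1 cells; Schedule: compound preincubation 140 s before EC20 acetylcholine addition; Technique: intracellular calcium via Fluo-8 fluorescence; Dosing: single-point, 3 µM nominal; Read-out basis: percent activation from peak-over-basal fluorescence ratio, scaled EC20-to-EC100 acetylcholine; Repeats: one well per compound, no replicates.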
* marks the source's active call; other numbers are inactive results; ! = a repeat was not active. This is a sample that favours compounds with a hit; in the whole collection about 1.8% have one here.

SMILES | CHRM4 PAM | CHRM5 antagonist | CHRM4 antagonist | M4 ag | M5 ag | CHRM5 PAM
COc1ccc(NC(=O)N2CCN(c3nc(-c4cccc(OC)c4)cs3)CC2)cc1 | -5 | 17 | 12 | 16 | 2 | -17
CN1CCC(C2(O)c3ccccc3CCc3ccccc32)CC1 | -37 | 37* | 52* | 1 | -6 | -18
COc1cc(NC(=O)c2c(F)c(F)c(F)c(F)c2F)c(OC)cc1Cl | -20 | 2 | 36* | -3 | -8 | -9
O=C1c2cccc3c(N4CCCCC4)ccc(c23)C(=O)N1c1ccc(O)cc1 | 1 | 18 | 4 | 11 | 21 | -9
O=C(CCSCc1ccccc1Cl)N1CCN(c2cccc(Cl)c2)CC1 | 23* | -11 | -17 | 0 | -1 | 0
O=C(N/N=C\c1c(O)ccc2ccccc12)c1cncc(Br)c1 | -7 | -6 | -6 | 38* | 67* | -10
COc1ccc(S(=O)(=O)n2nc(OC(=O)c3ccccc3)cc2N)cc1 | 10 | 2 | -2 | 0 | -9 | 2
O=C(COc1ccc(F)cc1F)NNC(=O)Nc1cccc([N+](=O)[O-])c1 | 0 | -3 | 1 | 2 | -4 | 4
COc1cccc(NC(=O)c2ccnc(N3CCC(C(=O)NCc4cc(OC)ccc4OC)CC3)c2)c1 | 2 | -2 | -7 | 7 | -1 | -1
Cc1ccc(Cn2cc(CN3CC(N(C)C)CS3(=O)=O)nn2)cc1 (configuration not stated) | 8 | -3 | -6 | 0 | 1 | -6
CCCCCCCCCCCCN1[C@@H](CC(=O)OC)c2cc(F)cc(F)c2S1(=O)=O | 26* | 1 | -4 | 1 | 1 | 6
Cc1ccc2c(c1)C(=O)C(=O)N2CCOc1ccccc1 | 8 | 6 | 6 | 1 | 24* | 3
CCN(CC)CCNC(=O)c1ccc(NC(=O)c2ccc3c(c2)CCC3)cc1 | -4 | -1 | -16 | 1 | -10 | -2
Cc1nn(-c2ccccc2)c2nc(N)c(C(N)=O)cc12 | -3 | 5 | -3 | 1 | -3 | -4
COc1ccc(C(=O)NCc2ccc3c(c2)cc(C)n3C)cc1OC | 5 | 10 | -2 | 2 | 1 | 0
CCOC(=O)Cn1c(=O)oc2cc(S(=O)(=O)NCCc3ccc(C)cc3)ccc21 | -6 | 5 | -4 | 7 | 3 | -6
COC(=O)N1C(=O)[C@@](c2ccc(OC)cc2)(C(C)C)N1C(=O)OC | 13 | -3 | -4 | 1 | 3 | 20*
CCNc1ccc(C(=O)OCC(=O)NCCN2C(=O)CSC2=O)cc1[N+](=O)[O-] | 6 | -10 | -8 | 3 | 5 | 22*
COc1ccc(NC(=O)C(C)N2C(=O)c3ccccc3C2=O)c(OC)c1 (configuration not stated) | -3 | -18 | -3 | 0 | 3 | 18*
OC[C@@H](O)[C@H](O)C(/C=N/Nc1ccccc1)=N\Nc1ccccc1 | 0 | 11 | -1 | 1 | 0 | -3
C[C@@H](CSc1ccc(Br)cc1)CN1CC[C@H](NC(=O)OCc2ccccc2)CCC1=O | -5 | 15 | 28* | 17 | 2 | -15
CC1CCN(C(=O)c2cc3ccccc3cc2O)CC1 | -6 | -4 | 2 | 1 | 1 | 0
